According to ChEMBL document CHEMBL5365542, “Difluoromethyl-1,3,4-oxadiazoles Are Selective, Mechanism-Based, and Essentially Irreversible Inhibitors of Histone Deacetylase 6” (J Med Chem, 2023):
pIC50: −log10 of the molar value.

How the values were obtained:
[1] = target: Histone deacetylase 2 (Homo sapiens) (UniProt Q92769); test: (§1) Inhibition of C-terminal 6His-tagged human recombinant HDAC2 (1 to 488 residues) expressed in Sf9 insect cells using Z-Lys(Ac)-AMC as fluorogenic substrate at 10 uM preincubated for 60 mins followed by substrate addition and measured after 90 mins by microplate reader analysis relative to control; settings: time 150.0 min
Method in brief: (§2)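 Human recombinant enzyme was preincubated with 3-fold inhibitor dilutions for 60 min at 25 °C in Tris-HCl pH 8.0 buffer with BSA. ZMAL (75 μM solution) was then added, and the mix was incubated 90 min at 37 °C (max 1% DMSO). Trypsin was added for 30 min at 37 °C, and fluorescence was read at ex 355/em 460. Tested at least twice in duplicate.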

[2] = target: T1, Protein deacetylase HDAC6 (Homo sapiens) (UniProt Q9UBN7); test: (§3) Inhibition of N-terminal GST tagged human recombinant HDAC6 (1 to 1215 residues) expressed in Sf9 insect cells using Z-Lys(Ac)-AMC as fluorogenic substrate at 10 uM preincubated for 60 mins followed by substrate addition and measured after 90 mins by microplate reader analysis relative to control; settings: time 150.0 min; method in brief: as §2
T1 sequence (whole entry): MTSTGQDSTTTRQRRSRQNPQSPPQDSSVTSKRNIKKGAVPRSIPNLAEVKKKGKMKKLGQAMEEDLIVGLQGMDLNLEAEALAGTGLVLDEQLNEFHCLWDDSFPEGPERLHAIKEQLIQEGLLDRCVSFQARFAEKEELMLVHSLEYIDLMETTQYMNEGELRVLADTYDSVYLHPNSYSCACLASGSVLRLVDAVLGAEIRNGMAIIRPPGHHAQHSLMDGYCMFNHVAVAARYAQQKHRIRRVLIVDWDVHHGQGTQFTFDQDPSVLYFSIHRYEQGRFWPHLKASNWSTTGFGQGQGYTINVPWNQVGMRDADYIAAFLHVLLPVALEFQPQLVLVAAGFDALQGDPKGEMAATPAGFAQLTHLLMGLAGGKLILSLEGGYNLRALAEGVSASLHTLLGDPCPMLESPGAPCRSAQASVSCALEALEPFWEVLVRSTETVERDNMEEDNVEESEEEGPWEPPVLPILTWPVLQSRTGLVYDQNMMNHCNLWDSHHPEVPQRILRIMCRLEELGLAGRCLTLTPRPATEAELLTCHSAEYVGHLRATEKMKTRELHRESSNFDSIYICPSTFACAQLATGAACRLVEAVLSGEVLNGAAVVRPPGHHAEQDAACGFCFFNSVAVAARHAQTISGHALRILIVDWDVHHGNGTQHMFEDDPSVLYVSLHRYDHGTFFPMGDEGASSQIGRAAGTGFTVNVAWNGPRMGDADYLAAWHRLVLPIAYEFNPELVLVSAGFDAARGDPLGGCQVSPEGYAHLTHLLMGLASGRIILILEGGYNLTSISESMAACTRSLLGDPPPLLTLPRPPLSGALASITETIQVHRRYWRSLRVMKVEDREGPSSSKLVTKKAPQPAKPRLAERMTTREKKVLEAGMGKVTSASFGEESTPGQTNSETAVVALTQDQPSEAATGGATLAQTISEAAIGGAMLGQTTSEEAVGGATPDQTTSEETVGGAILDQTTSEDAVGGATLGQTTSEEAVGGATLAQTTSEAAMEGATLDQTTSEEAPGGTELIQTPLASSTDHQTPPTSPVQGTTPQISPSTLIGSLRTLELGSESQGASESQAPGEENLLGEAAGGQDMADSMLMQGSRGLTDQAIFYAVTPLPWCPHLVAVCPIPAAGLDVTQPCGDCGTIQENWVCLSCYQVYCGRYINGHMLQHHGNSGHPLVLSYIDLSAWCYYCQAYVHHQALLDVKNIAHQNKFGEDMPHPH

[3] = target: Histone deacetylase 1 (Homo sapiens) (UniProt Q13547); test: as §1, with “6His/FLAG tagged” for “6His-tagged”, “HDAC1” for “HDAC2”, “482” for “488”, “residues) […]” for “residues)”; settings: time 150.0 min; method in brief: as §2
[4] = target: Histone deacetylase 3/Nuclear receptor corepressor 2 (HDAC3/NCoR2) (Homo sapiens) (UniProt O15379+Q9Y618); test: as §3, with “C-terminal His-tagged human HDAC3 (1 to 428 residues)/N-terminal” for “N-terminal”, “NcoR2 (395” for “recombinant HDAC6 (1”, “489” for “1215”; settings: time 150.0 min; method in brief: as §2
[5] = target: Histone deacetylase 4 (Homo sapiens) (UniProt P56524); test: as §3, with “GST-tagged/C-terminal His-tagged” for “GST tagged”, “HDAC4 (627” for “recombinant HDAC6 (1”, “1084” for “1215”, “Boc-Lys(Tfa)-AMC” for “Z-Lys(Ac)-AMC”; settings: time 150.0 min
Method in brief: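 Recombinant human HDAC4 was preincubated with inhibitor for 60 min at 25 °C in Tris-HCl pH 8.0/BSA buffer. Boc-Lys(Tfa)-AMC (42.86 μM solution) was then added for 90 min at 37 °C, followed by trypsin for 30 min at 37 °C. Fluorescence was read at ex 355/em 460. Tested at least twice in duplicate.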

[6] = target: T2, Protein deacetylase HDAC6 (Homo sapiens, UniProt Q9UBN7); test: Inhibition of N-terminal GST tagged human recombinant HDAC6 (1 to 1215 residues) expressed in Sf9 insect cells using Z-Lys(Ac)-AMC as fluorogenic substrate preincubated for 60 mins followed by substrate addition and measured after 90 mins by microplate reader analysis
T2 sequence (Q9UBN7 whole entry): T1 sequence (whole entry)

Sequence of Histone deacetylase 4 (Homo sapiens) (P56524 whole entry): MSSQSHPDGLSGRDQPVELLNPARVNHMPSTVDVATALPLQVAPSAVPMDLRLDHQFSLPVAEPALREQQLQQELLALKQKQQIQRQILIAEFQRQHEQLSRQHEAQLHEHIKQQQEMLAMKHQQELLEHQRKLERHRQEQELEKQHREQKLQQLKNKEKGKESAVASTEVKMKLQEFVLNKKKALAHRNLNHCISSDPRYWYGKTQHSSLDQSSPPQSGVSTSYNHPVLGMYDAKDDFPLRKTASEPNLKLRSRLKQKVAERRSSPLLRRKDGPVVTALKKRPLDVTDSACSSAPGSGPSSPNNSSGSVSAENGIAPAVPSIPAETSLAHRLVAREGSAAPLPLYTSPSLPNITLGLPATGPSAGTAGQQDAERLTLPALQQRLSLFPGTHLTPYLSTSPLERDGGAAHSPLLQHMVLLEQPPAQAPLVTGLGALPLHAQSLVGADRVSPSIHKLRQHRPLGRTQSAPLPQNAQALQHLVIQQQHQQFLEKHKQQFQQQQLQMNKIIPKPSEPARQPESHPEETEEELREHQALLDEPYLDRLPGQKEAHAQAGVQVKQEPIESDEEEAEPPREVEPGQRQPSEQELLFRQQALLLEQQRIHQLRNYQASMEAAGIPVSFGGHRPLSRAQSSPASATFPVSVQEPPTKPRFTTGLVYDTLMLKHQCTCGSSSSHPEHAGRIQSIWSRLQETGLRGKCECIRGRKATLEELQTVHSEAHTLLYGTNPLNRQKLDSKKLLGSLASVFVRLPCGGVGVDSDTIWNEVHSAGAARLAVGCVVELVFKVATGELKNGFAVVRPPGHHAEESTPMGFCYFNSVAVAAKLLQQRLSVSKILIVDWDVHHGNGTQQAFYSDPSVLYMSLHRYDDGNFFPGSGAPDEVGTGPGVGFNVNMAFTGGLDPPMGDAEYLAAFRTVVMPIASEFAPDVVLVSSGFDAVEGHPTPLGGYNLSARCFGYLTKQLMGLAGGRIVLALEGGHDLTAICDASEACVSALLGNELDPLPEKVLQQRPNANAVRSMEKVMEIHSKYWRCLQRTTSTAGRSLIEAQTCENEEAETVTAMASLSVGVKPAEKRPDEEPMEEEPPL
Sequence of Histone deacetylase 2 (Homo sapiens) (Q92769 whole entry, the tested form may be a part): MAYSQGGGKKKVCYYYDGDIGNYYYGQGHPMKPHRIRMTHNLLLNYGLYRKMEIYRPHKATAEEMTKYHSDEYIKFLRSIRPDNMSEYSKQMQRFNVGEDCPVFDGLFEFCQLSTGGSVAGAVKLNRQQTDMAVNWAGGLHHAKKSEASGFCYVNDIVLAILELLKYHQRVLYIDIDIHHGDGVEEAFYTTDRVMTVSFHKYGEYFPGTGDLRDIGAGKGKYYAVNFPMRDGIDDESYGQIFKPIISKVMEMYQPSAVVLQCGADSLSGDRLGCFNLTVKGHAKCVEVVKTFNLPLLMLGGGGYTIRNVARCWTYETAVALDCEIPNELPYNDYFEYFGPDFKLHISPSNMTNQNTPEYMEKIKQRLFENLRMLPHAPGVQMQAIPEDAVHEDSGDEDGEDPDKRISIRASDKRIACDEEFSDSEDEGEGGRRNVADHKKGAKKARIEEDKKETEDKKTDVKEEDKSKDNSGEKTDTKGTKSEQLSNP
Sequence of Histone deacetylase 1 (Homo sapiens) (Q13547 whole entry, the tested form may be a part): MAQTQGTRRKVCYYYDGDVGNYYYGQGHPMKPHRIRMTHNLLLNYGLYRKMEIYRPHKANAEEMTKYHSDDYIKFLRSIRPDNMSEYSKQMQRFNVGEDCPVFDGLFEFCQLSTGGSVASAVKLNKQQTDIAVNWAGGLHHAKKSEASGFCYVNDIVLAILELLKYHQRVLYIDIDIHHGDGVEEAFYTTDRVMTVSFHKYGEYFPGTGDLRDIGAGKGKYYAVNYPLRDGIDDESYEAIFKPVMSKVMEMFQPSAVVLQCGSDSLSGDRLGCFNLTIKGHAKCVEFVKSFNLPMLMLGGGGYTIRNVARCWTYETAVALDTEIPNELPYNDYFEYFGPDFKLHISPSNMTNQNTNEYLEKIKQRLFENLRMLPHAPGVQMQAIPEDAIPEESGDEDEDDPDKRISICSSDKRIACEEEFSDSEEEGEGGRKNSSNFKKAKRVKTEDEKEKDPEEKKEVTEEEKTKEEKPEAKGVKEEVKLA

Structure (SMILES)	inhibition [1] [%]	inhibition [2] [%]	inhibition [3] [%]	inhibition [4] [%]	inhibition [5] [%]	pIC50 [6]
FC(F)c1nnc(-c2cncnc2)o1	< 15	56	< 15	< 15	< 15	–
Cc1nnc(-c2cnc(NCc3ccccc3)nc2)o1	–	< 15	–	–	–	–
CCCCN(Cc1ccc(-c2nnc(C(F)F)o2)cc1)C(=O)Nc1ccccc1	< 15	76	< 15	< 15	< 15	–
O=C(NNC(=O)C(F)F)c1cnc(NCc2ccccc2)nc1	–	< 15	–	–	–	–
NNC(=O)c1cnc(NCc2ccccc2)nc1	–	30	–	–	–	–
FCc1nnc(-c2cnc(NCc3ccccc3)nc2)o1	–	54	–	–	–	–
FC(F)c1nnc(-c2ccccc2)o1	< 15	< 15	< 15	< 15	< 15	–
CCCCN(Cc1ccc(-c2nnc(C(F)F)o2)cc1)C(=O)c1ccccc1	< 15	75	< 15	< 15	< 15	–
COc1ccc(CNc2ncc(-c3nnc(C(F)F)o3)cn2)cc1	< 15	–	< 15	< 15	< 15	6.47
Cc1ccc(-c2nnc(C(F)F)o2)cn1	< 15	39	< 15	< 15	< 15	–
CN(C)c1ccc(C(=O)N(CC(=O)NCc2ccccc2)Cc2ccc(-c3nnc(C(F)F)o3)cc2)cc1	< 15	27	< 15	< 15	< 15	–
